Source: ChEMBL document CHEMBL1909506, “Synthesis and anti-tumor activities of N'-benzylidene-2-(4-oxothieno[2,3-d]pyrimidin-3(4H)-yl)acetohydrazone derivatives” (Bioorg Med Chem Lett, 2011)
Active and inactive are the calls of the source. No cut-off for these calls is given here.

How the values were obtained:
A549 [1] = experiment: Cytotoxicity against human A549 cells assessed as growth inhibition after 48 hrs by MTT assay; assay type: functional, cell-based; conditions: for IC50: A549, 48 h
How it was run: (§1)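 Dose-response MTT assay, 48 h exposure. Compounds run at multiple concentrations; IC50 taken as the concentration giving 50% growth inhibition. HEK-293T (human embryonic kidney cells transformed with adenovirus 5 DNA and SV40 large T-antigen) served as the normal-cell model.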

HeLa [2] = experiment: Induction of apoptosis in human HeLa cells assessed as increase in level of cleaved PARP at 20 uM after 12 hrs by immunoblotting; assay type: functional, cell-based
HeLa [3] = experiment: Induction of apoptosis in human HeLa cells assessed as sub-diploid DNA content at 20 uM after 24 hrs using PI staining by flow cytometry (reference value: 6%); assay type: functional
MDA-MB-231 [4] = experiment: Cytotoxicity against human MDA-MB-231 cells assessed as growth inhibition at 20 uM after 48 hrs by MTT assay; assay type: functional; conditions: MDA-MB-231, 48 h, read-out: GI
How it was run: (§2)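 Single-concentration screen at 20 µM. Cell growth inhibition read by standard MTT assay after 48 h treatment and expressed as inhibition ratio.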

HeLa [5] = experiment: Cytotoxicity against human HeLa cells assessed as growth inhibition after 48 hrs by MTT assay; assay type: functional, cell-based; how it was run: as §1
[6] = target: Induced myeloid leukemia cell differentiation protein Mcl-1 (Homo sapiens) (UniProt Q07820); experiment: Inhibition of mouse/human MCL1 expressed in Escherichia coli BL21 at 1 uM to 50 uM using FAM-labeled Bid-BH3 as tracer by fluorescence polarization assay
HeLa [7] = experiment: Cytotoxicity against human HeLa cells assessed as growth inhibition at 20 uM after 48 hrs by MTT assay; assay type: functional; conditions: read-out: GI; how it was run: as §2
HeLa [8] = experiment: Induction of apoptosis in human HeLa cells assessed as increase in level of cleaved caspase-3 at 20 uM after 12 hrs by immunoblotting; assay type: functional, cell-based
HEK-293T = experiment: Cytotoxicity against human HEK293T cells assessed as growth inhibition after 48 hrs by MTT assay; assay type: cell-based; how it was run: as §1
[9] = target: Induced myeloid leukemia cell differentiation protein Mcl-1 (Homo sapiens) (UniProt Q07820); experiment: Inhibition of mouse/human MCL1 expressed in Escherichia coli BL21 at 50 uM using FAM-labeled Bid-BH3 as tracer by fluorescence polarization assay
A549 [10] = experiment: Cytotoxicity against human A549 cells assessed as growth inhibition at 20 uM after 48 hrs by MTT assay; assay type: functional; conditions: for inhibition of growth at 20 µM: A549, 48 h, read-out: GI; how it was run: as §2
MDA-MB-231 [11] = experiment: Cytotoxicity against human MDA-MB-231 cells assessed as growth inhibition after 48 hrs by MTT assay; assay type: functional, cell-based; conditions: for IC50: MDA-MB-231, 48 h; how it was run: as §1
HeLa [12] = experiment: Induction of apoptosis in human HeLa cells at 20 uM after 24 hrs using PI staining by flow cytometry relative to control; assay type: functional

Structure (SMILES): Cc1cc(-c2csc3ncn(CC(=O)N/N=C/c4ccc(Cl)c(F)c4)c(=O)c23)ccc1Cl
- growth inhibition (GI) (A549 [1]): Dose-dependent effect
- IC50 (A549 [1]): 17 µM
- Activity (HeLa [2]): Active
- Activity (HeLa [3]): 27%
- inhibition of growth at 20 µM (MDA-MB-231 [4]): 74%
- IC50 (HeLa [5]): 15 µM
- growth inhibition (GI) (HeLa [5]): Dose-dependent effect
- inhibition [6]: inactive
- inhibition of growth at 20 µM (HeLa [7]): 52%
- Activity (HeLa [8]): Active
- IC50 (HEK-293T): > 50 µM
- inhibition [9]: 40%
- inhibition of growth at 20 µM (A549 [10]): 51%
- growth inhibition (GI) (MDA-MB-231 [11]): Dose-dependent effect
- IC50 (MDA-MB-231 [11]): 16 µM

Structure (SMILES): O=C(Cn1cnc2sc3c(c2c1=O)CCCCC3)N/N=C/c1ccc(Cl)c([N+](=O)[O-])c1
- IC50 (A549 [1]): > 50 µM
- Activity (HeLa [12]): 6%
- inhibition of growth at 20 µM (MDA-MB-231 [4]): 66%
- IC50 (HeLa [5]): 6 µM
- inhibition [6]: inactive
- inhibition of growth at 20 µM (HeLa [7]): 96%
- IC50 (HEK-293T): > 50 µM
- growth inhibition (GI) (A549 [10]): inactive
- IC50 (MDA-MB-231 [11]): 23 µM

Structure (SMILES): O=C(Cn1cnc2scc(-c3ccccc3)c2c1=O)N/N=C/c1ccc(Cl)c([N+](=O)[O-])c1
- growth inhibition (GI) (A549 [1]): Dose-dependent effect
- IC50 (A549 [1]): 16 µM
- Activity (HeLa [12]): 8%
- inhibition of growth at 20 µM (MDA-MB-231 [4]): 29%
- IC50 (HeLa [5]): 11 µM
- growth inhibition (GI) (HeLa [5]): Dose-dependent effect
- inhibition [6]: inactive
- inhibition of growth at 20 µM (HeLa [7]): 64%
- IC50 (HEK-293T): > 50 µM
- inhibition of growth at 20 µM (A549 [10]): 66%
- growth inhibition (GI) (MDA-MB-231 [11]): Dose-dependent effect
- IC50 (MDA-MB-231 [11]): 20 µM

Structure (SMILES): O=C(Cn1cnc2scc(-c3ccc(Cl)cc3)c2c1=O)N/N=C/c1ccc(Cl)c([N+](=O)[O-])c1
- growth inhibition (GI) (A549 [1]): Dose-dependent effect
- IC50 (A549 [1]): 20 µM
- Activity (HeLa [2]): Active
- Activity (HeLa [3]): 22%
- inhibition of growth at 20 µM (MDA-MB-231 [4]): 78%
- IC50 (HeLa [5]): 11 µM
- growth inhibition (GI) (HeLa [5]): Dose-dependent effect
- inhibition [6]: inactive
- inhibition of growth at 20 µM (HeLa [7]): 74%
- Activity (HeLa [8]): Active
- IC50 (HEK-293T): > 50 µM
- inhibition of growth at 20 µM (A549 [10]): 58%
- growth inhibition (GI) (MDA-MB-231 [11]): Dose-dependent effect
- IC50 (MDA-MB-231 [11]): 32 µM
